Results reported in ChEMBL document CHEMBL5053517, “Design, synthesis, and antiviral activity of phenylalanine derivatives as HIV-1 capsid inhibitors” (Bioorg Med Chem, 2021).

Legend:
[1] = Selectivity index, ratio of CC50 for cytotoxicity against human MT4 cells to EC50 for antiviral activity against HIV1 infected in human MT4 cells; assay type: toxicity, cell-based; settings: read-out: Ratio CC50/EC50
Summary of the method: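 SI is CC₅₀/EC₅₀. For EC₅₀, MT-4 cells (1 × 10⁵ cells/mL) were infected with 200 TCID50 HIV-1 NL4-3 Nanoluc-sec with graded compound concentrations, held 3 days at 37°C, 5% CO₂, and read by luminescence; EC₅₀ is 50% luciferase reduction versus virus control. For CC₅₀, uninfected MT-4 cells were run in parallel for 3 days with an XTT read-out at 450 nm.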

[2] = test system: Human immunodeficiency virus 1; experiment: Antiviral activity against HIV1 NL4-3 expressing NanoLuc-sec infected in human MT4 cells assessed as reduction in viral replication measured after 3 days by bright Glo-luciferase reporter gene assay; assay type: functional, organism-based; settings: Human immunodeficiency virus 1, NL4-3, MT4, 72 h
Summary of the method: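 MT-4 cells (1 × 10⁵ cells/mL) infected with 200 TCID50 HIV-1 NL4–3 Nanoluc-sec across a range of compound concentrations. Incubation ran 3 days at 37°C, 5% CO₂, over multiple replication rounds. Luminescence was read after Bright Glo addition. EC₅₀ is the concentration giving 50% lower luciferase RLU than virus-control wells.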

MT4 = experiment: (§1) Cytotoxicity against human MT4 cells assessed as reduction in cell viability incubated for 3 days by XTT assay; assay type: cell-based; settings: mt4, 72 h, time 3 day
Summary of the method: (§2)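 Uninfected MT-4 cells were cultured with various compound concentrations at 37°C, 5% CO₂ for three days, in parallel with the antiviral assay. XTT was added, and absorbance at 450 nm was read four hours later. CC₅₀ is the concentration giving 50% loss of cell viability.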

[3] = Binding affinity to HIV1 capsid protein hexamer assessed as dissociation constant by SPR analysis; parameters: species or system Human immunodeficiency virus 1
Summary of the method: (§3)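 SPR at 25 °C on amine-coupled GLH chips, with protein at 500 μg/ml in 10 mM sodium acetate pH 5.5. Running buffer was 20 mM sodium phosphate, 150 mM NaCl, 0.005% Tween 20, pH 7.4, plus 3% DMSO for compound dilutions. One-shot kinetics used 100 μL/min, 1 min association and 5 min dissociation. Responses were reference-subtracted, run three times, and KD taken from a one-site binding model.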

[4] = Binding affinity to HIV1 capsid protein monomer assessed as dissociation constant by SPR analysis; parameters: species or system Human immunodeficiency virus 1; summary of the method: as §3
[5] = as §1; assay type: cell-based; settings: MT4 cells, time 3 day; summary of the method: as §2

Row | Structure (SMILES) | selectivity ratio [1] | EC50 [2] [µM] | CC50 (MT4) [µM] | Kd [3] [µM] | Kd [4] [µM] | CC50 at 72 h [5] [µM]
1 | COc1ccc(N(C)C(=O)[C@H](Cc2ccccc2)NC(=O)c2cccc(S(=O)(=O)N3CCSCC3)c2)cc1 | > 1.84 | 5.06 | > 9.33 |  |  | 
2 | COc1ccc(N(C)C(=O)[C@H](Cc2ccccc2)NC(=O)c2cccc(NS(=O)(=O)c3ccc(OC(F)(F)F)cc3)c2)cc1 |  | > 7.97 | > 7.97 |  |  | 
3 | COc1ccc(N(C)C(=O)[C@H](Cc2ccccc2)NS(=O)(=O)CC(=O)Nc2ccc(C#N)cc2)cc1 | > 1.22 | 8.09 | > 9.87 |  |  | 
4 | COc1ccc(N(C)C(=O)[C@H](Cc2ccccc2)NC(=O)c2cccc(S(=O)(=O)Nc3ccc(C(F)(F)F)cc3)c2)cc1 |  | > 8.17 | > 8.17 |  |  | 
5 | COc1ccc(N(C)C(=O)[C@H](Cc2ccccc2)NC(=O)c2cccc(S(=O)(=O)N3CCc4cc([N+](=O)[O-])ccc43)c2)cc1 |  | > 8.13 | > 8.13 |  |  | 
6 | COc1ccc(N(C)C(=O)CS(=O)(=O)N[C@@H](Cc2ccccc2)C(=O)N(C)c2ccc(OC)cc2)cc1 | > 1.85 | 5.14 | > 9.51 | 4.82 | 15.8 | 
7 | COc1ccc(N(C)C(=O)[C@H](Cc2ccccc2)NC(=O)c2cccc(S(=O)(=O)Nc3cc(F)cc(F)c3)c2)cc1 |  | > 8.63 | > 8.63 |  |  | 
8 | COc1ccc(N(C)C(=O)[C@H](Cc2ccccc2)NC(=O)c2cccc(NS(=O)(=O)c3cc(F)cc(F)c3)c2)cc1 |  | > 8.63 | > 8.63 |  |  | 
9 | COc1ccc(N(C)C(=O)c2cccc(S(=O)(=O)N[C@@H](Cc3ccccc3)C(=O)N(C)c3ccc(OC)cc3)c2)cc1 |  | > 8.51 | > 8.51 |  |  | 
10 | COc1ccc(N(C)C(=O)[C@H](Cc2ccccc2)NC(=O)c2cccc(S(=O)(=O)N(C)c3ccc(OC)cc3)c2)cc1 | > 1.61 | 5.27 | > 8.51 |  |  | 
11 | COc1ccc(N(C)C(=O)[C@H](Cc2ccccc2)NS(=O)(=O)c2cccc(C(=O)Nc3ccc4ncsc4c3)c2)cc1 |  | > 8.32 | > 8.32 |  |  | 
12 | COc1ccc(N(C)C(=O)[C@H](Cc2ccccc2)NS(=O)(=O)CC(=O)N2CCc3cc(OC)ccc32)cc1 |  | > 9.3 | > 9.3 |  |  | 
13 | COc1ccc(N(C)C(=O)[C@H](Cc2ccccc2)NS(=O)(=O)CC(=O)N2CCc3cc([N+](=O)[O-])ccc32)cc1 |  | > 9.09 |  |  |  | > 9.05
14 | COc1ccc(N(C)C(=O)[C@H](Cc2ccccc2)NC(=O)c2cccc(S(=O)(=O)N3CCc4cc(OC)ccc43)c2)cc1 |  | > 8.34 | > 8.34 |  |  | 
15 | COc1ccc(N(C)C(=O)[C@H](Cc2ccccc2)NS(=O)(=O)CC(=O)Nc2ccc3ncsc3c2)cc1 |  | > 9.28 | > 9.28 |  |  | 
16 | COc1ccc(N(C)C(=O)[C@H](Cc2ccccc2)NC(=O)C(=O)N2CCc3cc(OC)ccc32)cc1 |  | > 10.3 | > 10.3 |  |  | 

Row | Structure (SMILES) | selectivity ratio [1] | EC50 [2] [µM] | CC50 (MT4) [µM] | Kd [3] [µM] | Kd [4] [µM] | CC50 at 72 h [5] [µM]
17 | COc1ccc(N(C)C(=O)[C@H](Cc2ccccc2)NS(=O)(=O)c2cccc(C(=O)NC3CC3)c2)cc1 |  | > 9.85 | > 9.85 |  |  | 
18 | COc1ccc(N(C)C(=O)[C@H](Cc2ccccc2)NS(=O)(=O)CC(=O)Nc2cc(F)cc(F)c2)cc1 |  | > 9.66 | > 9.66 |  |  | 
19 | COc1ccc(N(C)C(=O)[C@H](Cc2ccccc2)NC(=O)c2cccc(NS(=O)(=O)c3ccc(F)cc3)c2)cc1 |  | > 8.91 | > 8.91 |  |  | 
20 | COc1ccc(N(C)C(=O)[C@H](Cc2ccccc2)NC(=O)c2cccc(S(=O)(=O)N3CCc4cc(N)ccc43)c2)cc1 | > 3.33 | 2.57 | > 8.55 | 4.21 | 11.6 | 
21 | COc1ccc(N(C)C(=O)[C@H](Cc2ccccc2)NC(=O)C(=O)Nc2ccc([N+](=O)[O-])cc2)cc1 |  | > 10.5 |  |  |  | 
22 | COc1ccc(N(C)C(=O)[C@H](Cc2ccccc2)NC(=O)C(=O)Nc2cc(F)cc(F)c2)cc1 |  | > 8.81 | > 8.81 |  |  | 
23 | COc1ccc(N(C)C(=O)[C@H](Cc2ccccc2)NS(=O)(=O)c2cccc(C(=O)N3CCc4ccncc43)c2)cc1 |  | > 8.76 |  |  |  | > 8.76
24 | COc1ccc(N(C)C(=O)C(=O)N[C@@H](Cc2ccccc2)C(=O)N(C)c2ccc(OC)cc2)cc1 |  | > 10.5 | > 10.5 |  |  | 
25 | COc1ccc(N(C)C(=O)[C@H](Cc2ccccc2)NC(=O)c2cccc(S(=O)(=O)N(C)C)c2)cc1 | > 1.12 | 8.68 | > 10.1 |  |  | 
26 | COc1ccc(N(C)C(=O)[C@H](Cc2ccccc2)NC(=O)C(=O)N2CCc3cc([N+](=O)[O-])ccc32)cc1 |  | > 9.95 | > 9.95 |  |  | 
27 | COc1ccc(N(C)C(=O)[C@H](Cc2ccccc2)NC(=O)c2cccc(S(=O)(=O)N3CCCCC3)c2)cc1 | > 1.86 | 4.85 |  |  |  | > 9.03
28 | COc1ccc(N(C)C(=O)[C@H](Cc2ccccc2)NC(=O)c2cccc(S(=O)(=O)N3CCc4ccccc43)c2)cc1 |  | > 8.78 | > 8.78 |  |  | 
29 | COc1ccc(N(C)C(=O)[C@H](Cc2ccccc2)NC(=O)C(=O)Nc2ccc3ncsc3c2)cc1 |  | > 10.2 | > 10.2 |  |  | 
30 | COc1ccc(N(C)C(=O)[C@H](Cc2ccccc2)NC(=O)C(=O)Nc2ccc(C#N)cc2)cc1 |  | > 11 | > 11 |  |  | 
31 | COc1ccc(N(C)C(=O)[C@H](Cc2ccccc2)NS(=O)(=O)CC(=O)n2ncc3ccccc32)cc1 |  | > 9.87 | > 9.87 |  |  | 
32 | COc1ccc(N(C)C(=O)[C@H](Cc2ccccc2)NS(=O)(=O)c2cccc(C(=O)N3CCOCC3)c2)cc1 |  | > 9.3 | > 9.3 |  |  | 
